Reference: ChEMBL document CHEMBL1156509, “Survival in the presence of antifungals: genome-wide expression profiling of Aspergillus niger in response to sublethal concentrations of caspofungin and fenpropimorph” (2007)
Each block holds one molecule with its values, some of them ahead of it. Activity calls are given as the source filed them.

Assays:
[1] = tested on: Aspergillus niger; experiment: Induction of agsA expression in Aspergillus niger N402 germlings; assay type: functional, organism-based
In short: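 RNA from 1 h-treated N402 bioreactor germlings (5 h pre-growth, FM pH 3, 37 °C) was hybridised to A. niger Affymetrix arrays, biological duplicate. Data were normalised; differential expression was taken as at least 1.5-fold change with p cutoff 0.05. Northern blots on the same RNA were used for validation.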

[2] = tested on: Aspergillus niger; experiment: Effect on increase sub apical branching in Aspergillus niger N402 germlings assessed as branching index at 5 ug/mL after 5 hrs; assay type: functional
In short: (§1)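 Compound or water control was added, then 1 h more at 37 °C. Adherent germlings were scored by microscopy, at least 50 per sample, as branched or unbranched. Branching index = branched/total germlings.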

[3] = tested on: Aspergillus niger; experiment: Effect on morphological changes in Aspergillus niger N402 germlings assessed as germ tube elongation and branching at 5 ng/mL after 5 hrs; assay type: functional, organism-based; in short: as §1
[4] = tested on: Aspergillus niger; experiment: Effect on morphological changes in Aspergillus niger N402 germlings assessed as germ tube elongation and branching at 5 ug/mL after 5 hrs; assay type: functional, organism-based; in short: as §1
[5] = tested on: Aspergillus niger; experiment: Effect on morphological changes in Aspergillus niger N402 germlings assessed as germ tube elongation and branching at 0.9 ug/mL after 5 hrs; assay type: functional, organism-based; in short: as §1
[6] = tested on: Aspergillus niger; experiment: Effect on morphological changes in Aspergillus niger N402 germlings assessed as tip swelling at 5 ng/mL after 5 hrs; assay type: functional, organism-based
[7] = tested on: Aspergillus niger; experiment: Effect on morphological changes in Aspergillus niger N402 germlings assessed as tip swelling at 5 ug/mL after 5 hrs; assay type: functional, organism-based
[8] = tested on: Aspergillus niger; experiment: Effect on morphological changes in Aspergillus niger N402 germlings assessed as tip swelling at 0.9 ug/mL after 5 hrs; assay type: functional, organism-based
[9] = tested on: Aspergillus niger; experiment: Effect on morphological changes in Aspergillus niger N402 germlings assessed as branching index at 50 ug/mL; assay type: functional
[10] = tested on: Aspergillus niger; experiment: Effect on morphological changes in Aspergillus niger N402 germlings assessed as increase in germ tube; assay type: functional, organism-based
In short: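 Bioreactor: 5×10^9 N402 conidia in 5 l fermentation medium, pH 3 controlled, 37 °C, 250 rpm. Compound in water (or water alone) added at 5 h, then 1 h further cultivation. At least 200 germlings per run were counted for germ tubes per germling and subapical branches. Mean ± S.D. from two independent runs.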

[11] = tested on: Aspergillus niger; experiment: Induction of crhD gene expression in Aspergillus niger by microarray analysis relative to control; assay type: functional
In short: (§2)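 A. niger N402 conidia (5×10^9) grown in 5 L fermentation medium in a bioreactor at 37 °C, pH 3, 250 rpm. Drug in distilled H2O or H2O alone added at 5 h; mycelium harvested by filtration 1 h later and frozen in liquid nitrogen. cRNA hybridized to Affymetrix A. niger GeneChips, two independent bioreactor runs per condition; normalized, ≥1.5-fold change at p 0.05 cutoff.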

[12] = tested on: Aspergillus niger; experiment: Induction of GFP tagged PagsA expression in Aspergillus niger JvD1.1 at 104.2 ug/mL by fluorescence microscopy; assay type: functional, organism-based
In short: (§3)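 agsA promoter-GFP reporters, cytoplasmic (JvD1.1) or nuclear H2B-targeted (RD6.47). Germlings pre-grown 6 h at 37 °C in 2× CM, exposed 3 h at 30 °C to seven 2-fold dilutions. GFP levels were scored by fluorescence microscopy as 0 (basal), 1 (intermediate) or 2 (high). Controls: gpdA-H2B-GFP strain MA26.1 (positive), N402 (negative).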

[13] = tested on: Aspergillus niger; experiment: Induction of GFP tagged PagsA-H2B expression in Aspergillus niger RD6.47 at 104.2 ug/mL by fluorescence microscopy; assay type: functional, organism-based; in short: as §3
[14] = tested on: Aspergillus niger; experiment: Antifungal activity against Aspergillus niger JvD1.1 at 104.2 ug/mL by microtiter plate; assay type: functional, organism-based
In short: (§4)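 Reporter conidia (2×10^4 per well) were pre-grown 6 h at 37 °C in 2× CM in glass-bottom plates. An equal volume of a 2-fold dilution series (seven concentrations) was added, then 3 h at 30 °C. Medium was discarded and adherent germlings imaged. Growth inhibition was scored 0/1/2 from hyphal length.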

[15] = tested on: Aspergillus niger; experiment: Antifungal activity against Aspergillus niger RD6.47 at 104.2 ug/mL by microtiter plate; assay type: functional, organism-based; in short: as §4
[16] = tested on: Aspergillus niger; experiment: Antifungal activity against Aspergillus niger RD6.47 by microtiter plate; assay type: functional, organism-based
In short: (§5)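 Reporter germlings (cytoplasmic PagsA-GFP JvD1.1 or nuclear PagsA-H2B-GFP RD6.47), 2×10^4 conidia per well in 2× CM, pre-grown 6 h at 37 °C. A 2-fold dilution series (seven concentrations) was then added and plates were held 3 h at 30 °C. Adherent germlings were imaged, and growth inhibition was scored 0/1/2 from hyphal length.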

[17] = tested on: Aspergillus niger; experiment: Induction of GFP tagged PagsA expression in Aspergillus niger JvD1.1 by fluorescence microscopy; assay type: functional, organism-based
In short: (§6)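 Conidia of the agsA-promoter GFP reporters (2×10^4 per well, 2× CM) germinated 6 h at 37 °C, then were exposed 3 h at 30 °C to seven 2-fold serial dilutions. GFP in adherent germlings was read by fluorescence microscopy and scored 0 (basal), 1 (intermediate) or 2 (high). Positive control was a PgpdA-H2B-GFP strain; N402 was the negative control.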

[18] = tested on: Aspergillus niger; experiment: Induction of GFP tagged PagsA-H2B expression in Aspergillus niger RD6.47 by fluorescence microscopy; assay type: functional, organism-based; in short: as §6
[19] = tested on: Aspergillus niger; experiment: Effect on morphological changes in Aspergillus niger JvD1.1 assessed as tip swelling; assay type: functional, organism-based
[20] = tested on: Aspergillus niger; experiment: Effect on morphological changes in Aspergillus niger RD6.47 assessed as tip swelling; assay type: functional, organism-based
[21] = tested on: Aspergillus niger; experiment: Effect on increase sub apical branching in Aspergillus niger N402 germlings assessed as branching index at 5 ng/mL after 5 hrs; assay type: functional
In short: (§7)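 N402 conidia (5×10^5) were germinated 5 h at 37 °C on coverslips in 5 ml liquid MM plus 0.003% yeast extract. Compound was added (water for controls) and culture continued 1 h at 37 °C. At least 50 adherent germlings were scored microscopically as branched or unbranched; branching index = branched/(branched + unbranched).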

[22] = tested on: Aspergillus niger; experiment: Effect on morphological changes in Aspergillus niger N402 germlings assessed as branching index at 50 ng/mL; assay type: functional; in short: as §7
[23] = tested on: Aspergillus niger; experiment: Induction of gfaB gene expression in Aspergillus niger by microarray analysis relative to control; assay type: functional; in short: as §2
[24] = tested on: Aspergillus niger; experiment: Induction of chsB gene expression in Aspergillus niger by microarray analysis relative to control; assay type: functional; in short: as §2
[25] = tested on: Aspergillus niger; experiment: Induction of gnaA gene expression in Aspergillus niger by microarray analysis relative to control; assay type: functional; in short: as §2
[26] = tested on: Aspergillus niger; experiment: Induction of gelA gene expression in Aspergillus niger by microarray analysis relative to control; assay type: functional; in short: as §2
[27] = tested on: Aspergillus niger; experiment: Induction of crhB gene expression in Aspergillus niger by microarray analysis relative to control; assay type: functional; in short: as §2
[28] = tested on: Aspergillus niger; experiment: Induction of gfaA gene expression in Aspergillus niger by microarray analysis relative to control; assay type: functional; in short: as §2
[29] = tested on: Aspergillus niger; experiment: Induction of agtA gene expression in Aspergillus niger by microarray analysis relative to control; assay type: functional; in short: as §2
[30] = tested on: Aspergillus niger; experiment: Induction of crhC gene expression in Aspergillus niger by microarray analysis relative to control; assay type: functional; in short: as §2
[31] = tested on: Aspergillus niger; experiment: Induction of hocA gene expression in Aspergillus niger by microarray analysis relative to control; assay type: functional; in short: as §2
[32] = tested on: Aspergillus niger; experiment: Induction of pgmB gene expression in Aspergillus niger by microarray analysis relative to control; assay type: functional; in short: as §2
[33] = tested on: Aspergillus niger; experiment: Induction of dpmA gene expression in Aspergillus niger by microarray analysis relative to control; assay type: functional; in short: as §2
[34] = tested on: Aspergillus niger; experiment: Induction of bgtB gene expression in Aspergillus niger by microarray analysis relative to control; assay type: functional; in short: as §2
[35] = tested on: Aspergillus niger; experiment: Induction of ugpA gene expression in Aspergillus niger by microarray analysis relative to control; assay type: functional; in short: as §2
[36] = tested on: Aspergillus niger; experiment: Induction of dfgC gene expression in Aspergillus niger by microarray analysis relative to control; assay type: functional; in short: as §2
[37] = tested on: Aspergillus niger; experiment: Induction of rhoB gene expression in Aspergillus niger by microarray analysis relative to control; assay type: functional; in short: as §2
[38] = tested on: Aspergillus niger; experiment: Induction of rapA gene expression in Aspergillus niger by microarray analysis relative to control; assay type: functional; in short: as §2
[39] = tested on: Aspergillus niger; experiment: Induction of mkkA gene expression in Aspergillus niger by microarray analysis relative to control; assay type: functional; in short: as §2
[40] = tested on: Aspergillus niger; experiment: Induction of srgA gene expression in Aspergillus niger by microarray analysis relative to control; assay type: functional; in short: as §2
[41] = tested on: Aspergillus niger; experiment: Induction of dppA gene expression in Aspergillus niger by microarray analysis relative to control; assay type: functional; in short: as §2
[42] = tested on: Aspergillus niger; experiment: Induction of lplB gene expression in Aspergillus niger by microarray analysis relative to control; assay type: functional; in short: as §2
[43] = tested on: Aspergillus niger; experiment: Upregulation of Rho2-GTPase gene expression in Aspergillus niger relative to control; assay type: functional, organism-based
In short: (§8)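 N402 conidia (5×10^9) were grown in 5 l fermentation medium, pH 3, 37 °C, 250 rpm in a bioreactor. After 5 h compound was added (water for controls); mycelium was harvested 1 h later. RNA was hybridized to A. niger Affymetrix GeneChips from two independent bioreactor runs. Genes with ≥1.5-fold change at p < 0.05 after normalization were counted as differentially expressed.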

[44] = tested on: Aspergillus niger; experiment: Upregulation of agtA gene expression in Aspergillus niger relative to control; assay type: functional, organism-based; in short: as §8
[45] = tested on: Aspergillus niger; experiment: Induction of GFP tagged PagsA expression in Aspergillus niger JvD1.1 at 25.6 ug/mL by fluorescence microscopy; assay type: functional, organism-based; in short: as §6
[46] = tested on: Aspergillus niger; experiment: Induction of GFP tagged PagsA-H2B expression in Aspergillus niger RD6.47 at 25.6 ug/mL by fluorescence microscopy; assay type: functional, organism-based; in short: as §6
[47] = tested on: Aspergillus niger; experiment: Antifungal activity against Aspergillus niger JvD1.1 at 25.6 ug/mL by microtiter plate; assay type: functional, organism-based; in short: as §5
[48] = tested on: Aspergillus niger; experiment: Antifungal activity against Aspergillus niger RD6.47 at 25.6 ug/mL by microtiter plate; assay type: functional, organism-based; in short: as §5
[49] = tested on: Aspergillus niger; experiment: Antifungal activity against Aspergillus niger JvD1.1 by microtiter plate; assay type: functional, organism-based; in short: as §5

Structure (SMILES): CC(Cc1ccc(C(C)(C)C)cc1)CN1C[C@@H](C)O[C@@H](C)C1 (stereo partly specified) [FENPROPIMORPH]
Activity [1]: Active
Activity [2]: 33%
Activity [3]: Active
Activity [4]: Active
Activity [5]: Active
Activity [6]: Active
Activity [7]: Active
Activity [8]: Active
Activity [9]: 30.5%
Activity [10]: Active
fold change (FC) [11]: 1.51
Activity [12]: Active
Activity [13]: Active
Activity [14]: Active
Activity [15]: Active

Structure (SMILES): Fc1ccc([C@]2(Cn3cncn3)O[C@H]2c2ccccc2Cl)cc1
Activity [12]: inactive
Activity [13]: inactive
Activity [14]: inactive
Activity [15]: inactive

Activity [43]: Active
Structure (SMILES): CC[C@H](C)C[C@H](C)CCCCCCCCC(=O)N[C@H]1C[C@@H](O)[C@@H](NCCN)NC(=O)[C@@H]2[C@@H](O)CCN2C(=O)[C@H]([C@H](O)CCN)NC(=O)[C@H]([C@H](O)[C@@H](O)c2ccc(O)cc2)NC(=O)[C@@H]2C[C@@H](O)CN2C(=O)[C@H]([C@@H](C)O)NC1=O [CASPOFUNGIN]
Activity [16]: Active
Activity [17]: Active
Activity [18]: Active
Activity [19]: Active
Activity [20]: Active
Activity [1]: Active
Activity [21]: 34.5%
Activity [3]: Active
Activity [4]: Active
Activity [5]: Active
Activity [6]: Active
Activity [7]: Active
Activity [8]: Active
Activity [22]: 43.7%
Activity [10]: Active
fold change (FC) [23]: 7.98
fold change (FC) [24]: 3.08
fold change (FC) [25]: 3.18
fold change (FC) [26]: 3.05
fold change (FC) [27]: 2.58
fold change (FC) [28]: 2.32
fold change (FC) [29]: 2.1
fold change (FC) [30]: 2.03
fold change (FC) [31]: 2.03
fold change (FC) [32]: 1.95
fold change (FC) [33]: 1.85
fold change (FC) [34]: 1.77
fold change (FC) [35]: 1.64
fold change (FC) [36]: 2.4
fold change (FC) [37]: 2.32
fold change (FC) [38]: 2.16
fold change (FC) [39]: 2.03
fold change (FC) [40]: 2.51
fold change (FC) [41]: 2.62
fold change (FC) [42]: 1.77
Activity [44]: Active
Activity [45]: Active
Activity [46]: Active
Activity [47]: Active
Activity [48]: Active
Activity [49]: Active
